Results taken from ChEMBL document CHEMBL1765003, “Discovery of (1S,2R,3R)-2,3-dimethyl-2-phenyl-1-sulfamidocyclopropanecarboxylates: novel and highly selective aggrecanase inhibitors” (J Med Chem, 2011).

How the values were obtained:
[1] = molecular target: T1, A disintegrin and metalloproteinase with thrombospondin motifs 5 (Homo sapiens, UniProt Q9UNA0); assay: Inhibition of human recombinant aggrecanase 2 after 150 mins by fluorescence plate reader
T1 sequence (Q9UNA0 whole entry): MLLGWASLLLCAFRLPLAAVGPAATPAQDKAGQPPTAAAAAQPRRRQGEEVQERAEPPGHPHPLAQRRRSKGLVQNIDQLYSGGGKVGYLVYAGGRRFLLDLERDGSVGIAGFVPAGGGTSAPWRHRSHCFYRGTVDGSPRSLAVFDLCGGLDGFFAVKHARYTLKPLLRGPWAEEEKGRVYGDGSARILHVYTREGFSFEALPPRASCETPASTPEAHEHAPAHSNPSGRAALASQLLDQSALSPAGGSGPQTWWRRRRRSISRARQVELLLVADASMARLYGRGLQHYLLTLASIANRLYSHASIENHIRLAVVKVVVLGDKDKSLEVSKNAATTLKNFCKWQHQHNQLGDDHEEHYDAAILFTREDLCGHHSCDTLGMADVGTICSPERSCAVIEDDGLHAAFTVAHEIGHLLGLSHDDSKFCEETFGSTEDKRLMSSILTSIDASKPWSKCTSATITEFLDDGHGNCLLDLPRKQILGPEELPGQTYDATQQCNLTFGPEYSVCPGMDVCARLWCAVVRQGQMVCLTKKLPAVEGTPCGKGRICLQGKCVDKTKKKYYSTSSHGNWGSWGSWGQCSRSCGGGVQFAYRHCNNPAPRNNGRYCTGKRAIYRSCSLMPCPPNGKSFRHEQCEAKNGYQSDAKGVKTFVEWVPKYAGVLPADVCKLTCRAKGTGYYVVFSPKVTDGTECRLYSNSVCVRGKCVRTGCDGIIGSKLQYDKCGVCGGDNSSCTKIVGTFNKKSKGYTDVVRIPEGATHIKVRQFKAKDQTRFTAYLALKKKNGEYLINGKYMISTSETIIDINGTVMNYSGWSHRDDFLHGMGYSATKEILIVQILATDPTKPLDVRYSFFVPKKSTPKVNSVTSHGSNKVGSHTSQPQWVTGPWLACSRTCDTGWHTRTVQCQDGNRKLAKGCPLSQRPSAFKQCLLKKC

Interstitial collagenase = molecular target: T2, Interstitial collagenase (Homo sapiens, UniProt P03956); assay: Inhibition of human recombinant MMP1 after 60 mins by fluorescence plate reader
T2 sequence (P03956 whole entry): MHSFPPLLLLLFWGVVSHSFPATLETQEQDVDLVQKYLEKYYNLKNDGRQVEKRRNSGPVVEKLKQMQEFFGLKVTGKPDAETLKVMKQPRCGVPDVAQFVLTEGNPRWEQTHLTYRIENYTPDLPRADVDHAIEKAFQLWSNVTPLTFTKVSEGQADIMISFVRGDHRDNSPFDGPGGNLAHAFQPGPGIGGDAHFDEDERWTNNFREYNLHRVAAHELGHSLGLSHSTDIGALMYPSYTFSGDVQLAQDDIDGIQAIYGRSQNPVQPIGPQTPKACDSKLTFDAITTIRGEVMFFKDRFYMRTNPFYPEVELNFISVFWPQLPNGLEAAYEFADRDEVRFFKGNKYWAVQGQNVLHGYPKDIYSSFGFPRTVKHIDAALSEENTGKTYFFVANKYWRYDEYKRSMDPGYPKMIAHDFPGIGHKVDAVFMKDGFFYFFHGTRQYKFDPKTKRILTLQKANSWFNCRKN
Summary of the method: (§1)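 Recombinant human enzyme at 20 ng/mL with 10 μM MOCAc-Lys-Pro-Leu-Gly-Leu-A2pr(Dnp)-Ala-Arg-NH₂, in 100 mM Tris-HCl pH 7.5, 150 mM NaCl, 10 mM CaCl₂, 0.05% Brij-35. Enzyme pretreated with inhibitor for 15 min at 25 °C, then substrate added. Fluorescence (ex 325, em 405 nm) read at 60 min. IC50 taken from three points in the linear range; mean of ≥2 determinations.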

[2] = molecular target: Disintegrin and metalloproteinase domain-containing protein 17 (Homo sapiens, UniProt P78536); assay: Inhibition of human recombinant TACE after 60 mins by fluorescence plate reader
Sequence of Disintegrin and metalloproteinase domain-containing protein 17 (P78536 whole entry, the tested form may be a part): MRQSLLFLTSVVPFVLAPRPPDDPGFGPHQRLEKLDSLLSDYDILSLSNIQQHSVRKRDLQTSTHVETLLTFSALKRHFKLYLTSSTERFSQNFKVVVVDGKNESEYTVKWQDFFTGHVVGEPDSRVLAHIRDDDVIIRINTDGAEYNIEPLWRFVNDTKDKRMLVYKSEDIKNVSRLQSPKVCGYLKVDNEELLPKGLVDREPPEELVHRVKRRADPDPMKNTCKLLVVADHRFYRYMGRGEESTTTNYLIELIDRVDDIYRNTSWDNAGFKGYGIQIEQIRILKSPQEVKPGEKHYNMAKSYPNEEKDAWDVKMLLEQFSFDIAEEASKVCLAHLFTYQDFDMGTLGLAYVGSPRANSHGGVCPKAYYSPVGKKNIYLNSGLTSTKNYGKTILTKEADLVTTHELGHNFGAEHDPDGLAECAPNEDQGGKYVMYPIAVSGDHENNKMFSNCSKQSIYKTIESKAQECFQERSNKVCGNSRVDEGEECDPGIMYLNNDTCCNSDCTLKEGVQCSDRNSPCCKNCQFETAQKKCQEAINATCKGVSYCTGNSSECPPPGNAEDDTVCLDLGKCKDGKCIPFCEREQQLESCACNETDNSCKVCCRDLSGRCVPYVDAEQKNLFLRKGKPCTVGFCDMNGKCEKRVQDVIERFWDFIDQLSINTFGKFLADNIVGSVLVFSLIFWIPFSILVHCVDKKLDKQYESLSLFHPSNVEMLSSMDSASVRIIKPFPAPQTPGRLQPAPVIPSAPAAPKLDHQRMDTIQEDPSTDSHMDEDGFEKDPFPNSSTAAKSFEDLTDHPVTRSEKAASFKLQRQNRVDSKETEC
Summary of the method: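 rh-TACE at 80 ng/mL with 10 μM MCA-Pro-Leu-Ala-Gln-Ala-Val-Dpa-Arg-Ser-Ser-Ser-Arg-NH₂, in 100 mM Tris-HCl pH 7.5, 150 mM NaCl, 10 mM CaCl₂, 0.05% Brij-35. Inhibitor preincubated for 15 min at 25 °C. Fluorescence (ex 325/em 405 nm) read at 60 min. IC50 from three linear-range points; mean of ≥2.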

[3] = molecular target: Matrix metalloproteinase-14 (Homo sapiens, UniProt P50281); assay: Inhibition of human recombinant MMP14 after 60 mins by fluorescence plate reader; summary of the method: as §1

Cc1cc(S(=O)(=O)N[C@@]2(C(=O)O)[C@H](C)[C@@H]2c2ccccc2)sc1-n1cc(Cl)cn1
IC50 [1]: > 1000 nM

C[C@@H]1[C@H](c2ccccc2)[C@]1(NS(=O)(=O)c1ccc(-c2ccc(Cl)cc2)s1)C(=O)O
IC50 (Interstitial collagenase): 4000 nM
IC50 [2]: 2700 nM
IC50 [3]: 19 nM

C[C@@H]1[C@](C)(c2ccccc2)[C@]1(NS(=O)(=O)N1CCc2c(nn3cc(F)ccc23)C1)C(=O)O
IC50 [1]: 10 nM
IC50 (Interstitial collagenase): > 10000 nM
IC50 [2]: > 10000 nM
IC50 [3]: 2100 nM

COCc1cc(N2CCN(S(=O)(=O)N[C@@]3(C(=O)O)[C@H](C)[C@@H]3c3ccccc3)C[C@H]2C)no1
IC50 [1]: 67 nM
IC50 (Interstitial collagenase): > 10000 nM
IC50 [2]: > 10000 nM
IC50 [3]: 1400 nM

C[C@@H]1CN(S(=O)(=O)N[C@@]2(C(=O)O)[C@H](C)[C@@H]2c2ccccc2)CCN1c1ccc(C2CC2)cc1
IC50 [1]: 270 nM
IC50 (Interstitial collagenase): > 10000 nM
IC50 [3]: 1400 nM

C[C@@H]1[C@H](c2ccccc2)[C@]1(NS(=O)(=O)N1CCn2c(cc3cc(Cl)sc32)C1)C(=O)O
IC50 [1]: 110 nM
IC50 (Interstitial collagenase): > 10000 nM
IC50 [2]: > 10000 nM
IC50 [3]: 2300 nM

C[C@@H]1[C@H](c2ccccc2)[C@]1(NS(=O)(=O)N1CCn2c(nc3cc(Cl)ccc32)C1)C(=O)O
IC50 [1]: 60 nM
IC50 (Interstitial collagenase): > 10000 nM
IC50 [2]: > 10000 nM
IC50 [3]: 610 nM

C[C@@H]1[C@H](c2ccccc2)[C@]1(NS(=O)(=O)N1CCN(c2ccc(Cl)cc2)CC1)C(=O)O
IC50 [1]: 87 nM
IC50 (Interstitial collagenase): > 10000 nM
IC50 [2]: > 10000 nM
IC50 [3]: 450 nM

C[C@@H]1[C@H](c2ccccc2)[C@]1(NS(=O)(=O)c1cc2[nH]c3cc(Cl)ccc3c2s1)C(=O)O
IC50 [1]: 2.9 nM
IC50 (Interstitial collagenase): 1000 nM
IC50 [2]: 3800 nM
IC50 [3]: 17 nM

C[C@@H]1[C@H](c2ccccc2)[C@]1(NS(=O)(=O)N1CCN(c2ccc(Cl)cc2)C(C)(C)C1)C(=O)O
IC50 [1]: 330 nM
IC50 [3]: 2900 nM

C[C@@H]1[C@H](c2ccccc2)[C@]1(NS(=O)(=O)c1cc2[nH]c3cc(F)ccc3c2s1)C(=O)O
IC50 [1]: 8.3 nM
IC50 (Interstitial collagenase): 230 nM
IC50 [2]: 1100 nM
IC50 [3]: 8 nM

C[C@@H]1CN(S(=O)(=O)N[C@@]2(C(=O)O)[C@H](C)[C@@H]2c2ccccc2)CCN1c1ccc(F)cc1
IC50 [1]: 180 nM
IC50 (Interstitial collagenase): > 10000 nM
IC50 [2]: > 10000 nM
IC50 [3]: > 10000 nM

C[C@@H]1[C@H](c2ccccc2)[C@]1(NS(=O)(=O)N1CCn2c(nc3ccc(F)cc32)C1)C(=O)O
IC50 [1]: 100 nM
IC50 (Interstitial collagenase): > 10000 nM
IC50 [2]: > 10000 nM
IC50 [3]: 240 nM

CCC1CN(S(=O)(=O)N[C@@]2(C(=O)O)[C@H](C)[C@@H]2c2ccccc2)CCN1c1ccc(Cl)cc1 (mixture of isomers)
IC50 [1]: 410 nM
IC50 [3]: > 10000 nM

C[C@@H]1CN(S(=O)(=O)N[C@@]2(C(=O)O)[C@H](C)[C@@H]2c2ccccc2)CCN1c1ccc(C#N)s1
IC50 [1]: 33 nM
IC50 (Interstitial collagenase): > 10000 nM
IC50 [2]: > 10000 nM
IC50 [3]: 6000 nM

C[C@@H]1[C@H](c2ccccc2)[C@]1(NS(=O)(=O)N1CCn2c(nc3ccccc32)C1)C(=O)O
IC50 [1]: 92 nM
IC50 (Interstitial collagenase): > 10000 nM
IC50 [2]: > 10000 nM
IC50 [3]: 2200 nM

Cc1cnn(-c2ccc(S(=O)(=O)N[C@@]3(C(=O)O)[C@H](C)[C@@H]3c3ccccc3)s2)c1
IC50 [1]: 19 nM
IC50 (Interstitial collagenase): < 300 nM
IC50 [2]: > 10000 nM
IC50 [3]: 1.2 nM

C[C@@H]1[C@H](c2ccccc2)[C@]1(NS(=O)(=O)N1CCN(c2ccc(Cl)cc2)C(CO)C1)C(=O)O (mixture of isomers)
IC50 [1]: 230 nM
IC50 [3]: 6100 nM

C[C@@H]1[C@H](c2ccccc2)[C@]1(NS(=O)(=O)N1CCn2c(cc3cc(Cl)ccc32)C1)C(=O)O
IC50 [1]: 39 nM
IC50 (Interstitial collagenase): > 10000 nM
IC50 [2]: > 10000 nM
IC50 [3]: 420 nM

C[C@@H]1[C@H](c2ccccc2)[C@]1(NS(=O)(=O)N1CCc2c(nn3cc(F)ccc23)C1)C(=O)O
IC50 [1]: 8.6 nM
IC50 (Interstitial collagenase): 4200 nM
IC50 [2]: > 10000 nM
IC50 [3]: 140 nM

C[C@@H]1[C@H](c2ccccc2)[C@]1(NS(=O)(=O)N1Cc2nc3cc(Cl)ccn3c2C1)C(=O)O
IC50 [1]: 66 nM
IC50 (Interstitial collagenase): 3700 nM
IC50 [2]: > 10000 nM
IC50 [3]: 280 nM

C[C@@H]1CN(S(=O)(=O)N[C@@]2(C(=O)O)[C@H](C)[C@@H]2c2ccccc2)CCN1c1cc(C(C)(F)F)on1
IC50 [1]: 130 nM
IC50 (Interstitial collagenase): 2600 nM
IC50 [2]: > 10000 nM
IC50 [3]: 1100 nM

C[C@@H]1[C@H](c2ccccc2)[C@]1(NS(=O)(=O)c1cc2[nH]c3ccc(F)cc3c2s1)C(=O)O
IC50 [1]: 10 nM
IC50 (Interstitial collagenase): 1300 nM
IC50 [2]: 1900 nM
IC50 [3]: 25 nM

C[C@@H]1[C@H](c2ccccc2)[C@]1(NS(=O)(=O)N1CCc2c([nH]c3cc(F)ccc23)C1)C(=O)O
IC50 [1]: 38 nM
IC50 (Interstitial collagenase): 2300 nM
IC50 [2]: > 10000 nM
IC50 [3]: 98 nM

C[C@@H]1[C@H](c2ccccc2)[C@]1(NS(=O)(=O)N1CCc2c(nc3cc(F)ccn23)C1)C(=O)O
IC50 [1]: 17 nM
IC50 (Interstitial collagenase): > 10000 nM
IC50 [2]: 6300 nM
IC50 [3]: 2100 nM

C[C@@H]1[C@H](c2ccccc2)[C@]1(NS(=O)(=O)N1CCn2c(nc3cc(C#N)ccc32)C1)C(=O)O
IC50 [1]: 250 nM
IC50 (Interstitial collagenase): > 10000 nM
IC50 [2]: > 10000 nM
IC50 [3]: 4900 nM

C[C@@H]1[C@H](c2ccccc2)[C@]1(NS(=O)(=O)N1CC=C(c2ccc(Cl)cc2)CC1)C(=O)O
IC50 [1]: 62 nM
IC50 (Interstitial collagenase): > 10000 nM
IC50 [2]: > 10000 nM
IC50 [3]: 300 nM

C[C@@H]1[C@H](c2ccccc2)[C@]1(NS(=O)(=O)N1CCc2c(nc3cc(Cl)ccn23)C1)C(=O)O
IC50 [1]: 21 nM
IC50 (Interstitial collagenase): > 10000 nM
IC50 [2]: > 10000 nM
IC50 [3]: 270 nM

Cc1ccc2c(c1)nc1n2CCN(S(=O)(=O)N[C@@]2(C(=O)O)[C@H](C)[C@@H]2c2ccccc2)C1
IC50 [1]: 320 nM
IC50 (Interstitial collagenase): > 10000 nM
IC50 [2]: > 10000 nM
IC50 [3]: 900 nM

C[C@@H]1[C@H](c2ccccc2)[C@]1(NS(=O)(=O)c1cc2nc3cc(Cl)ccn3c2s1)C(=O)O
IC50 [1]: 23 nM
IC50 (Interstitial collagenase): 1500 nM
IC50 [2]: > 10000 nM
IC50 [3]: 100 nM

COc1ccc2c(c1)nc1n2CCN(S(=O)(=O)N[C@@]2(C(=O)O)[C@H](C)[C@@H]2c2ccccc2)C1
IC50 [1]: 330 nM
IC50 (Interstitial collagenase): > 10000 nM
IC50 [2]: > 10000 nM
IC50 [3]: 4300 nM

C[C@@H]1[C@H](c2ccccc2)[C@]1(NS(=O)(=O)N1CCn2c(nc3cc(F)ccc32)C1)C(=O)O
IC50 [1]: 20 nM
IC50 (Interstitial collagenase): > 10000 nM
IC50 [2]: > 10000 nM
IC50 [3]: 1100 nM

C[C@@H]1[C@H](c2ccccc2)[C@]1(NS(=O)(=O)c1cc2nn3cc(Cl)ccc3c2s1)C(=O)O
IC50 [1]: 29 nM
IC50 (Interstitial collagenase): 1300 nM
IC50 [2]: > 10000 nM
IC50 [3]: 100 nM

COc1cnn(-c2ccc(S(=O)(=O)N[C@@]3(C(=O)O)[C@H](C)[C@@H]3c3ccccc3)s2)c1
IC50 [1]: 17 nM
IC50 (Interstitial collagenase): 33 nM
IC50 [2]: 1600 nM
IC50 [3]: 1.3 nM
